Test [1] in a line: Dissociation rate to 5'-biotin-conjugated d(TTTTCGCGCG-TTTT-CGCGCG) DNA (unknown origin) measured for 150 seconds by SPR analysis.
Test [2] is described as follows: Dissociation rate to 5'-biotin-conjugated d(TTTTCGCm8GCG-TTTT-CGCm8GCG) DNA (unknown origin) measured for 150 seconds by SPR analysis. On the technique in general: In SPR one partner is held on a chip, and binding of the other changes the refractive index at the surface.
The nature of test [3]: Selectivity ratio of Ka for 5'-biotin-conjugated d(TTTTCGCGCG-TTTT-CGCGCG) DNA (unknown origin) to Ka for 5'-biotin-conjugated d(TTTTCGCm8GCG-TTTT-CGCm8GCG) DNA (unknown origin).
The nature of test [4]: Selectivity ratio of Ka for d(CGCm8GCG)2 DNA (unknown origin) to Ka for d(CGCGCG)2 DNA (unknown origin). A digest of the protocol:
(§1)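 Isothermal titration calorimetry at 25.0 °C. Ligand at 1 mM, dissolved in the final ODN dialysate, was titrated into 10.0 µM duplex d(CGCGCG)2 or d(CGCm8GCG)2 in 5 mM Na cacodylate, 100 mM NaCl, pH 7.0. The first 2 µL injection was followed by 10 µL injections, and the first injection was discarded. Samples were degassed. Stoichiometry is ligand per duplex.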

Test [5] in a line: Binding affinity to d(CGCGCG)2 DNA (unknown origin) assessed as association constant at 2.0 compound to DNA molar ratio by ITC analysis. A digest of the protocol: as §1
In general terms: Isothermal titration calorimetry measures the heat released or taken up as one component is titrated into another.

Test [6] is described as follows: Binding affinity to d(CGCm8GCG)2 DNA (unknown origin) assessed as association constant at 1.8 compound to DNA molar ratio by ITC analysis. An outline of the steps:
as §1

Test [7] can be described thus: Binding affinity to d(CGCm8GCG)2 DNA (unknown origin) assessed as change in UV-melting temperature at 5 uM. An outline of the steps: (§2)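 UV melting used 5 µM B- or Z-DNA in 5 mM Na cacodylate, 100 mM NaCl, pH 7.0, with or without 5 µM ligand. Temperature was ramped at 1 °C/min between 10 and 60 °C.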
Test [8] is described as follows: Binding affinity to d(CGCGCG)2 DNA (unknown origin) assessed as association constant at 2:1 DNA to compound ratio by ITC analysis. An outline of the steps: as §1
Test [9] is described as follows: Binding affinity to d(CGCGCG)2 DNA (unknown origin) assessed as association constant at 4.0 compound to DNA molar ratio by ITC analysis. An outline of the steps: as §1
The nature of test [10]: Selectivity ratio of Ka for 5'-biotin-conjugated d(TTTTCGCm8GCG-TTTT-CGCm8GCG) DNA (unknown origin) to Ka for 5'-biotin-conjugated d(TTTTCGCGCG-TTTT-CGCGCG) DNA (unknown origin).
Test [11] can be described thus: Induction of d(CGCGCG)2 DNA (unknown origin) to d(CGCm8GCG)2 DNA transition up to 160 uM by CD spectra analysis in presence of low concentration of NaCl. A digest of the protocol: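 CD at 20 °C in a 2 mm cell. 20 µM d(CGCGCG)2 in 5 mM Na cacodylate, 100 mM NaCl, pH 7.0, was titrated with ligand stock from 0 to 160 µM. Spectra were blank-corrected and averaged over four scans.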

Test [12] can be described thus: Binding affinity to d(CGCm8GCG)2 DNA (unknown origin) assessed as association constant at 1.7 compound to DNA molar ratio by ITC analysis. An outline of the steps: as §1
A short description of test [13]: Selectivity ratio of Ka for d(CGCGCG)2 DNA (unknown origin) to Ka for d(CGCm8GCG)2 DNA (unknown origin). A digest of the protocol:
as §1

Test [14] can be described thus: Binding affinity to d(CGCm8GCG)2 DNA (unknown origin) assessed as association constant at 4.1 compound to DNA molar ratio by ITC analysis. A digest of the protocol:
as §1

Test [15] can be described thus: Binding affinity to d(CGCGCG)2 DNA (unknown origin) assessed as association constant at 3.5 compound to DNA molar ratio by ITC analysis. An outline of the steps:
as §1

Test [16] can be described thus: Binding affinity to d(CGCGCG)2 DNA (unknown origin) assessed as change in UV-melting temperature at 5 uM. An outline of the steps: as §2

Values joined by “and” are separate entries in the source; they are usually repeats but may differ in a detail not shown here. Identical values can stand only once. Active and inactive are the calls of the source. The calls are words filed in the database; no cut-off is given here.

For orientation: ΔTm means the shift of the melting midpoint relative to a reference.

In the case of `Cc1cccc2ccc3c4c(c5ccc6cccc(C)c6c5c3c12)C(=O)N(CCCNCCCCNCCCN)C4=O`, the koff in test [1] is 3.7 ×10⁻³ /s and 8.59 ×10⁻³ /s; in test [2] it was 5.48 ×10⁻³ /s and 6.68 ×10⁻³ /s. Also, the Selectivity ratio worked out at 7 in test [3], 2 in [4], 2 in test [10] and 50 in [13]. Besides, the Ka was determined as 36.7 ×10⁷ /M in test [5]; 0.17 ×10⁷ /M in [6]; 3.7 ×10⁸ /M in [8]; 0.083 ×10⁷ /M in [9]; 0.67 ×10⁷ /M in test [12]. In addition, the ΔTm in [7] was 7.5 °C and 3.3 °C. Moreover, the outcome in test [11] was Active.

As for `NCCCNCCCCNCCCN1C(=O)C(c2ccc3ccccc3c2)=C(c2ccc3ccccc3c2)C1=O`, the koff in test [1] turned out to be 7.49 ×10⁻³ /s; in test [2], 6.66 ×10⁻³ /s. Also, the Ka in test [14] was found to be 0.31 ×10⁷ /M; in test [15] it was 0.62 ×10⁷ /M. For the same molecule, the ΔTm was found to be 18 °C in test [7] and 16 °C in [16].

The record behind these values is ChEMBL document CHEMBL2424623, “Enantioselective binding of chiral 1,14-dimethyl[5]helicene-spermine ligands with B- and Z-DNA” (Bioorg Med Chem, 2013).
